Only some compounds are listed: those with a hit (about 3.7% of all), similar ones and a draw of the others.
OX1R antag-1 – antagonists of human orexin 1 receptor (OX1R) | Orexin/Hypocretin receptor type 1 (Homo sapiens), O43613 | OX1R-expressing cells, FRET antagonist read-out | inhibition, % at 6.6 µM | 330,000 tested, 1.8% active | AID 485270, 2010; in the data active means inhibition mostly above about 38%, no sharp cut-off; inactive means mostly below about 40%;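 further: 0% = agonist challenge alone and 100% = reference antagonist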
PGE2 EP2 inh – human EP2 receptor antagonists, primary screen, TR-FRET cAMP, C6 glioma cells; C6 glioma cells expressing human EP2; cells stimulated with saturating PGE2; 260,000 tested, 0.52% active; AID 1422, 2008; inhibition, % at 25 µM; Prostaglandin E2 receptor EP2 subtype (Homo sapiens), P43116;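 active means percent inhibition above 40 after rounding to a whole number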;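 further: rat C6 glioma host cells with rolipram phosphodiesterase inhibitor present; the protocol text gives 20 µM as final concentration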
Target sequence (P43116 whole entry, looked up): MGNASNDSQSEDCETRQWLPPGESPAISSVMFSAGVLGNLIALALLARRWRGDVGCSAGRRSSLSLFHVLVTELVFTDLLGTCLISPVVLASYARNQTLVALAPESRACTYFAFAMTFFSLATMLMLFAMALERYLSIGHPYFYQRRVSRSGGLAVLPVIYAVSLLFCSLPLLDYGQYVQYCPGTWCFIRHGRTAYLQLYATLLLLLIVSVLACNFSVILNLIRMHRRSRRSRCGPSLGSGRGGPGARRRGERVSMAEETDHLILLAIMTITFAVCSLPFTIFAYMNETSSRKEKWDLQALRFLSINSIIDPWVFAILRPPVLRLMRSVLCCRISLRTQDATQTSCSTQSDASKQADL
CHO parental Ca – ATP-evoked calcium signal inhibitors, parental CHO, primary screen, counter-screen for OX1R antagonist project, cell-based, fluorescence, Fluo-8 calcium dye | AID 463079, 2010 | parental CHO-K1, ATP-induced calcium, Fluo-8 fluorescence | 330,000 tested, 0.63% active | inhibition, % at 5.6 µM;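 active means inhibition above that plate's mean sample inhibition plus 3 SD, cut at about 26% in these data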;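 further: 0% = ATP-challenged DMSO wells and 100% = DMSO wells without ATP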
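Assay system: parental CHO cells; Read-out basis: percent inhibition of ATP-evoked calcium rise, normalized to controls; Benchmarks: ATP and no-ATP DMSO wells; Compound dosing: single nominal dose of 5.6 µM per compound; Signal: Fluo-8 calcium dye fluorescence; Also added: ATP as calcium-mobilizing challenge; Repeats: singlicate.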
EP2 mod – EP2 receptor modulators, cAMP readout, primary screen, cell-based, HTRF cAMP, PGE2 stimulation | EP2-expressing cells, cAMP HTRF FRET, PGE2 co-stimulation | induction, % at 25 µM | 260,000 tested, 0.83% active;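 active means compounds whose cAMP rise, as percent of the full-agonist control response, exceeds 60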;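 further: rat C6 glioma line stably carrying human EP2 under a CMV promoter; the protocol text gives 20 µM as final concentration; 100% = response of wells given 1 µM PGE2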
GPR7 antagonist – GPR7 receptor antagonists, primary screen, cell-based, fluorescence, single concentration; 290,000 tested, 1.1% active; AID 1861, 2009; inhibition, % at 4.4 µM; Neuropeptides B/W receptor type 1 (Homo sapiens), P48145; GPR7-expressing cells, fluorescence antagonist assay; in the data active means inhibition above about 16%, passing the limit was not always enough;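 further: cells stimulated with the agonist NPW; 0% = agonist with vehicle and 100% = vehicle without agonist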
Target sequence (P48145 whole entry, looked up): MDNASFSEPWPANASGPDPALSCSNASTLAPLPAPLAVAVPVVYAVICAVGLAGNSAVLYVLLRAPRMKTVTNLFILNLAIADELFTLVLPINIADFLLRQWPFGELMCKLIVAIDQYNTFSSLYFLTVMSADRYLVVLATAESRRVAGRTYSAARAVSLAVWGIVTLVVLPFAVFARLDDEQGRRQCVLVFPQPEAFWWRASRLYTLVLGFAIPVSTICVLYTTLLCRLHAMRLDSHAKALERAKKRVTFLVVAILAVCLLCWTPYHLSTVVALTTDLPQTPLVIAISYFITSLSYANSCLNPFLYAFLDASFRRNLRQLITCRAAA
OX1R antag-2 – OX1R (HCRTR1) antagonists, primary screen, fluorescence, CHO/OX1R cells, Fluo-8 calcium, orexin A. inhibition, % at 5 µM. AID 434989, 2010. Fluo-8 calcium fluorescence. 330,000 tested, 0.43% active;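 active means inhibition above its plate's threshold, mean inhibition of all tested compounds on the plate plus 3 SD, cut at about 37% in these data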;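 further: 0% = orexin A challenge wells and 100% = SB-334867-A antagonist wells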
EP2 confirm – cAMP induction in EP2, EP4, beta2-AR and parental cells, confirmation, counter-screen for EP2 modulator project, cell-based, five parallel assays, C6 glioma, HEK293; shares compounds with EP2 mod; cAMP HTRF induction; plus low (about EC15) PGE2 agonist; calls only at 20 µM (by protocol); 1,300 tested, 47% active; AID 1080, 2008;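 active means cAMP induction above 50% in the main assay while under 30% in all four parallel counter assays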;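 further: rat C6 glioma cells stably expressing human EP2 receptor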
* marks the source's active call; other numbers are inactive results; i = inactive; . = not tested or not shown; + = active, no number; ! = not confirmed by another sample.

SMILES	OX1R antag-1	PGE2 EP2 inh	CHO parental Ca	EP2 mod	GPR7 antagonist	OX1R antag-2	EP2 confirm
COc1c(O)ccc(/C=C(\C#N)c2nc3ccccc3[nH]2)c1[N+](=O)[O-]	33.5	1.5	-8.9	78.6*	-6.1	-17.6	+
CCC1(CC)Cc2ccccc2-c2nc(NCCO)[nH]c(=O)c21	-2.7	15.6	-17.7	69.0*!	-4.6	-33.0	i
c1ccc(CCc2cccnc2)nc1	.	12.5	.	74.4*	.	.	i
CC(C)OCCCNC(=O)c1cc(-c2cccs2)nc2ccccc12	8.8	.	-14.1	.	-12.2	-26.4	.
CCN(CC)CCOCCOc1cc(C)c(Cl)c(C)c1	1.5	18.4	-15.4	-32.4	1.8	-3.9	.
CN(C)c1ccc(NC(=O)c2ccc3nsnc3c2)cc1	32.4	10.4	-4.9	-10.8	-3.8	16.5	.
COC(=O)c1c(C)nc2ccccc2c1-c1ccccc1	22.7	5.9	-11.2	88.9*	-1.2	-24.4	i
O=C(O)c1ccc(N2C(=O)/C(=C/C=C/c3ccccc3)SC2=S)cc1	13.4	12.9	2.6	80.4*	-5.3	0.7	+
O=C(/C=C/c1ccc(Cl)c([N+](=O)[O-])c1)NCc1cccnc1	53.1	13.2	-1.5	.	-0.4	-7.3	.
O=C(NCCc1nc2ccccc2[nH]1)c1ccc(Br)o1	9.4	.	-2.6	.	0.9	-11.3	.
Cc1cc(=O)[nH]c(Nc2cccc(C(F)(F)F)c2)n1	6.5	17.2	-0.5	-32.8	-8.4	-7.2	.
CCOC(=O)c1c(-c2ccc(C)o2)csc1NC(=O)CN1CCCCC1	26.7	4.3	-27.1	65.5*	-5.4	-20.5	i
CCOc1ccccc1NC(=O)c1nc(S(=O)(=O)Cc2ccccc2)ncc1Cl	12.2	.	2.3	.	-5.5	9.7	.
COc1cccc(CN2CCN(C(=S)NCc3ccc(Cl)cc3)CC2)c1	5.4	4.5	-11.2	-56.7	11.1	-2.9	.
CC(C)Cn1c(SCC(=O)N2CCc3ccccc3C2)nc2cc(Cl)ccc2c1=O	29.4	2.5	-26.6	-19.2	-2.6	-29.4	.
COc1ccc(F)cc1CN1CCN(c2cc(C)nc3c4c(C)cc(C)nc4nn23)CC1	.	10.7	.	-26.8	-9.8	.	.
Cn1cccc1/C=C1\CC(C(C)(C)C)C/C(=C\c2cccn2C)C1=O (stereo unspecified)	10.5	3.5	4.8	70.7*	-3.0	6.1	+
Cc1ccc(NC(=O)N2CCC(c3ccccc3)C2)cc1C (stereo unspecified)	8.3	5.0	-10.6	-31.9	4.1	-7.6	.
O=C(c1cc2sccc2n1Cc1ccccc1)N1CCCc2ccccc21	16.9	4.2	-7.9	69.0*	13.7	-26.8	+
CCOC(=O)c1c(C)nc2ccccc2c1C	3.4	17.3	11.7	16.6	0.8	-9.1	.
CC1CN(c2nc3ccccc3cc2-c2ccccc2)CC(C)O1 (stereo unspecified)	40.9	4.7	-40.1	67.3*	-17.6	-37.9	+
O=c1c2oc3ccccc3c2[nH]c(=S)n1-c1ccccc1	1.8	12.8	3.6	70.7*	1.4	5.0	i
CCOC(=O)c1sc(NC(C)=O)c(C(=O)OCC)c1C	18.3	20.4	-5.1	14.3	-11.6	-19.2	.
CCCCn1c(-c2cccnc2)nc2cc3[nH]c(=O)c(C(C)C)nc3cc21	2.8	.	-23.6	.	-6.9	-22.8	.
O=C(CSc1nc2cc(Cl)ccc2s1)N1CCCc2ccccc21	3.9	4.0	-31.2	67.8*	-7.8	-11.9	+
SMILES	OX1R antag-1	PGE2 EP2 inh	CHO parental Ca	EP2 mod	GPR7 antagonist	OX1R antag-2	EP2 confirm
CCOC(=O)c1c(-c2ccc(C)cc2)csc1NC(=O)CCN1CC(C)OC(C)C1 (stereo unspecified)	13.6	5.8	-42.6	86.5*	13.7	-61.1	+
COc1ccccc1Nc1cc(C)nc2c(C)ccc([N+](=O)[O-])c12	21.9	4.4	-32.9	80.3*	-2.4	-19.3	+
O=C(NCC(c1cccs1)N1CCOCC1)c1cc(S(=O)(=O)N2CCOCC2)c(Cl)cc1Cl (stereo unspecified)	21.7	.	-22.2	.	.	-15.4	.
C=CCSc1ncnc2sc(C)c(C)c12	22.1	2.9	-16.2	55.3	-6.3	8.1	i
Cc1ccc(Cl)cc1NC1=NC(=S)N(C(C)C)C12CCCCC2	2.0	7.1	-10.4	93.5*	-12.2	-29.9	+
CCn1c(=NC(=O)c2ccc(S(=O)(=O)N3CCOCC3)cc2)sc2cccc(OC)c21	11.4	15.3	0.9	68.4*	-6.6	-5.7	i
Cc1cc(C)c2nc(N3CCCN(C(=O)c4ccco4)CC3)c(C#N)cc2c1	7.5	7.1	-26.7	69.9*	-1.2	-24.3	+
CCOc1ccccc1COC(=O)c1cccc(-n2cnnn2)c1	24.6	6.5	1.0	70.9*	10.4	-45.1	i
CNC(=O)C1=C(C)NC(=S)NC1c1cc2c(cc1OC)CCCC2 (stereo unspecified)	34.3	7.8	-18.6	19.0	-4.6	-36.6	.
O=S1(=O)c2ccc(Br)cc2N2CCC[C@H]2CN1Cc1ccccc1	17.2	.	-22.8	.	.	8.2	.
Cn1c(Cc2ccccc2)nnc1SCC(=O)NCc1ccco1	.	7.2	.	-6.4	.	.	.
CC(C)(C)NC(=O)COC(=O)c1ccccc1C(=O)c1ccccc1	12.0	8.9	-15.2	-25.1	-1.3	-20.8	.
COC(C[C@H]1O[C@@H]1C(=O)COCc1ccccc1)OC	8.8	5.5	-6.8	.	.	-19.4	.
CCOc1ccccc1Cn1c(=O)sc2ccccc21	25.6	3.6	-5.5	83.0*	-2.4	-4.6	+
CCCCN(C(=O)C1CCN(C(=O)c2ccccc2C)CC1)c1c(N)n(CCCC)c(=O)[nH]c1=O	13.4	.	-9.1	.	-20.3	-4.2	.
CCC(C)[C@H]1CNCCN1CCc1cccc2ccccc12 (stereo partly specified)	5.7	.	-9.9	.	.	-30.4	.
O=C1COc2ccccc2N1Cc1ccccc1Cl	9.3	7.1	-16.1	68.4*	-0.2	-9.8	i
CCCc1cc(-c2n[nH]c(=S)n2C(C)c2ccccc2)cs1 (stereo unspecified)	7.7	-0.8	-20.5	68.1*	-4.9	-30.7	+
